In ChEMBL document CHEMBL1131226, “Structure-activity relationship of 2-[[(2-pyridyl)methyl]thio]-1H- benzimidazoles as anti Helicobacter pylori agents in vitro and evaluation of their in vivo efficacy” (J Med Chem, 1998):
In brackets after ≈: the same amount, converted by molar mass.

Legend:
Helicobacter pylori = test: Antibacterial activity against Helicobacter pylori strain.; format: functional
Procedure, shortened: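 H. pylori ATCC 43504 in Brucella broth (pH 7.0) with 10% FCS, starting at ~10⁶ CFU/mL. Compounds were tested as twofold serial dilutions, 0.5–256 μg/mL, made in DMSO. Cultures were incubated 72 h at 37 °C under 85% N₂/10% CO₂/5% O₂ and read by OD at 560 nm. MIC is the lowest concentration completely inhibiting growth.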

[1] = chromatographic retention
Helicobacter felis = test: Antibacterial activity against Helicobacter felis strain in vitro.

Row | SMILES | MBC (Helicobacter pylori) | Log Ko [1] | MBC (Helicobacter felis)
1 | c1ccc(CSc2nc3ccccc3[nH]2)nc1 | 128 µg/mL (≈ 530 µM) |  | 
2 | C=CCOc1ccnc(CSc2nc3ccccc3[nH]2)c1C | 1 µg/mL (≈ 3.21 µM) | 0.26 | 
3 | Cc1c(OCC(C)C)ccnc1CSc1nc2ccccc2[nH]1 | 1 µg/mL (≈ 3.05 µM) | 0.75 | 
4 | Clc1ccnc(CSc2nc3ccccc3[nH]2)c1 | 64 µg/mL (≈ 232 µM) | -0.08 | 
5 | COc1ccnc(CSc2nc3cc(F)ccc3[nH]2)c1OC | 4 µg/mL (≈ 12.5 µM) | 0.44 | 
6 | COc1c(C)cnc(CSc2nc3cc(C(C)(C)C)ccc3[nH]2)c1C | 8 µg/mL (≈ 22.5 µM) | 0.86 | 
7 | COc1ccnc(CSc2nc3cc(CO)ccc3[nH]2)c1C | 128 µg/mL (≈ 406 µM) | -0.66 | 
8 | COc1c(C)cnc(CSc2nc3ccccc3[nH]2)c1C | 8 µg/mL (≈ 26.7 µM) | 0.05 | 
9 | Cc1cnc(CSc2nc3cc(C)ccc3[nH]2)c(C)c1 | 32 µg/mL (≈ 113 µM) | 0.23 | 
10 | CC(=O)c1ccc2[nH]c(SCc3ncc(C)cc3C)nc2c1 | 128 µg/mL (≈ 411 µM) | -0.11 | 
11 | C#CCOc1ccnc(CSc2nc3ccccc3[nH]2)c1C | 2 µg/mL (≈ 6.46 µM) | -0.01 | 
12 | COCCOc1ccnc(CSc2nc3ccccc3[nH]2)c1C | 2 µg/mL (≈ 6.07 µM) | -0.17 | 
13 | CCOc1ccnc(CSc2nc3ccccc3[nH]2)c1C | 2 µg/mL (≈ 6.68 µM) | 0.19 | 
14 | Cc1ccnc(CSc2nc3ccccc3[nH]2)c1 | 128 µg/mL (≈ 501 µM) | -0.21 | 
15 | Cc1cnc(CSc2nc3cc(Cl)ccc3[nH]2)c(C)c1 | 8 µg/mL (≈ 26.3 µM) | 0.45 | 
16 | COc1ccc2[nH]c(SCc3cc(SC)ccn3)nc2c1 | 256 µg/mL (≈ 806 µM) | -0.16 | 
17 | COc1ccnc(CSc2nc3ccccc3[nH]2)c1C | 32 µg/mL (≈ 112 µM) | -0.08 | 
18 | Cc1c(OCc2ccccc2)ccnc1CSc1nc2ccccc2[nH]1 | 8 µg/mL (≈ 22.1 µM) | 0.67 | 
19 | COc1ccnc(CSc2nc3ccccc3[nH]2)c1 | 64 µg/mL (≈ 236 µM) | -0.3 | 
20 | COCCCOc1ccnc(CSc2nc3ccccc3[nH]2)c1C | 2 µg/mL (≈ 5.82 µM) | 0.07 | 
21 | CC(=O)c1ccc2[nH]c(SCc3cc(C(C)(C)C)ccn3)nc2c1 | 64 µg/mL (≈ 189 µM) | 0.18 | 
22 | c1ccc2[nH]c(SCc3cc(OCC4CC4)ccn3)nc2c1 | 32 µg/mL (≈ 103 µM) | 0.13 | 
23 | Cc1c(OCC2CC2)ccnc1CSc1nc2ccccc2[nH]1 | 1 µg/mL (≈ 3.07 µM) | 0.46 | 0.5 µg/mL (≈ 1.54 µM)
24 | CC1(C)S[C@@H]2[C@H](NC(=O)[C@H](N)c3ccc(O)cc3)C(=O)N2[C@H]1C(=O)O [AMOXICILLIN] | 0.05 µg/mL (≈ 0.137 µM) |  | 0.05 µg/mL (≈ 0.137 µM)
25 | Cc1c(OCC(F)(F)F)ccnc1CSc1nc2ccccc2[nH]1 [LANSOPRAZOLE SULFIDE] | 4 µg/mL (≈ 11.3 µM) | 0.28 | 
26 | COc1ccc2[nH]c(SCc3ncc(C)c(OC)c3C)nc2c1 [UFIPRAZOLE] | 32 µg/mL (≈ 97.1 µM) | 0 | 
